# Reference: ChEMBL document CHEMBL1148736, “N-Acylthiadiazolines, a new class of liver X receptor agonists with selectivity for LXRbeta” (J Med Chem, 2007)
# The source made the active and inactive calls. No cut-off for these calls is given here.
# Key:
# [1] = biological target: T1, Oxysterols receptor LXR-alpha (Homo sapiens, UniProt Q13133); assay: Agonist activity at GAL-linked human LXRalpha expressed in THP1 cells assessed as stimulation of coactivator recruitment by FRET assay; assay type: functional
# T1 sequence (Q13133 whole entry): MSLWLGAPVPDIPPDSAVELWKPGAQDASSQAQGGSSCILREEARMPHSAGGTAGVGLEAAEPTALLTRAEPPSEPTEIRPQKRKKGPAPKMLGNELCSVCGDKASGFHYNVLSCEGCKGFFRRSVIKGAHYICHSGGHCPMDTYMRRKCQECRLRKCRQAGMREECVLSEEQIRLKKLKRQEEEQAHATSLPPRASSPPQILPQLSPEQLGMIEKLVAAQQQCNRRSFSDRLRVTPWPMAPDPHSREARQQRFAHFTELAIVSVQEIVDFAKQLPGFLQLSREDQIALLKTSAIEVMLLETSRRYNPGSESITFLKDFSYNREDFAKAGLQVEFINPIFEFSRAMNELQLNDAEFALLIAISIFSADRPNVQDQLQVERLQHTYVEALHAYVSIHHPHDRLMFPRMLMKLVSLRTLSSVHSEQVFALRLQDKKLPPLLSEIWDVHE
# Summary of the method: (§1)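 Cell-free TR-FRET coactivator recruitment: 20 nM His-tagged hLXRα or hLXRβ, 300 nM biotinylated SRC-1 peptide, Eu-anti-His antibody, APC-streptavidin. 12-point curves from 20 µM; 1 h at 37 °C. Duplicate. %E = maximal coactivator recruitment relative to reference dual agonist in same experiment.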
# [2] = biological target: T2, Oxysterols receptor LXR-alpha (Homo sapiens) (UniProt Q13133); assay: Agonist activity at GAL-linked human LXRalpha expressed in THP1 cells assessed as stimulation of co-activator recruitment by FRET assay relative to GW-3965; assay type: functional; summary of the method: as §1
# T2 sequence (whole entry): T1 sequence (Q13133 whole entry)
# [3] = biological target: T3, Oxysterols receptor LXR-beta (Homo sapiens, UniProt P55055); assay: Agonist activity at GAL-linked human LXRbeta expressed in THP1 cells assessed as stimulation of co-activator recruitment by FRET assay; assay type: functional; summary of the method: as §1
# T3 sequence (P55055 whole entry): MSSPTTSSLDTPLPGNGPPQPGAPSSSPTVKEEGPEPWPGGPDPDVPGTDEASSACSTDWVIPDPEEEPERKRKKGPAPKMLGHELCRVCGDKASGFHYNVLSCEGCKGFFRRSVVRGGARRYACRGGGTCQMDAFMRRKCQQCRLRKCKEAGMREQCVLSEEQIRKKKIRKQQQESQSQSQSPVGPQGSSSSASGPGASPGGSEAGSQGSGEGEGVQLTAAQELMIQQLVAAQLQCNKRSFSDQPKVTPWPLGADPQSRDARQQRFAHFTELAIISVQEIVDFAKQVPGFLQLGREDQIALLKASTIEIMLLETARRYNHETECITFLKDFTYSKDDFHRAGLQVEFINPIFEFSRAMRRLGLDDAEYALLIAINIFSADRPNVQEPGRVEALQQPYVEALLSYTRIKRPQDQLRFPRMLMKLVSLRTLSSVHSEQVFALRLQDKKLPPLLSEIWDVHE
# [4] = biological target: T4, Oxysterols receptor LXR-beta (Homo sapiens) (UniProt P55055); assay: Agonist activity at GAL-linked human LXRbeta expressed in THP1 cells assessed as stimulation of co-activator recruitment by FRET assay relative to GW-3965; assay type: functional; summary of the method: as §1
# T4 sequence (whole entry): T3 sequence (P55055 whole entry)
# [5] = tested on: THP-1; assay: Increase in ABCA1 gene expression in THP1 cells at 1 uM relative to GW-3965; assay type: functional, Homo sapiens
# Summary of the method: (§2)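 THP-1 cells differentiated with 40 ng/mL PMA for 1 day, then switched to RPMI with 2% lipoprotein-deficient FBS. Compound added 6 h later at 1 or 10 µM in DMSO, incubated 24 h. ABCA1 mRNA by one-step TaqMan qRT-PCR, triplicate, multiplexed with 36B4; fold induction vs DMSO, expressed relative to reference dual agonist.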
# [6] = tested on: THP-1; assay: Increase in ABCA1 gene expression in THP1 cells at 10 uM relative to GW-3965; assay type: functional, Homo sapiens; summary of the method: as §2
# [7] = biological target: T2, Oxysterols receptor LXR-alpha (Homo sapiens); assay: Displacement of [3H]T-0901317 from GAL-linked human LXRalpha expressed in THP1 cells at 20 uM by SPA relative to GW-3965; assay type: cell-based; conditions: THP-1
# Summary of the method: (§3)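 Scintillation proximity displacement with His-tagged hLXRα or hLXRβ LBD (200 ng/well) and 30 nM [3H]T0901317. Beads 0.2 mg/well in phosphate buffer with EDTA, NaCl, DTT, CHAPS, 10% glycerol. 12-point curves from 20 µM; shaken 3 h at room temperature. No-competitor wells = 100% binding; nonspecific binding without protein. Efficacy = maximal displacement relative to reference dual agonist.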
# [8] = biological target: T4, Oxysterols receptor LXR-beta (Homo sapiens); assay: Displacement of [3H]T-0901317 from GAL-linked human LXRbeta expressed in THP1 cells at 20 uM by SPA relative to GW-3965; assay type: cell-based; conditions: THP-1; summary of the method: as §3
# [9] = biological target: T4, Oxysterols receptor LXR-beta (Homo sapiens); assay: Activity at human LXRbeta by Gal4 transactivation assay relative to GW-3965
# Summary of the method: (§4)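 GAL4 DBD fused to hLXRα or hLXRβ LBD in pcDNA3, co-transfected into HepG2 with luciferase reporter. Cells in DMEM with 10% lipoprotein-deficient FBS, 7.5 µM lovastatin, 100 µM mevalonic acid. Ligand added 24 h post-transfection as 11-point curves from 10 µM; luciferase read after 16 h. Run in quadruplicate. %E = max fold induction vs max fold induction of reference dual agonist in same experiment.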
# [10] = biological target: T2, Oxysterols receptor LXR-alpha (Homo sapiens); assay: Activity at human LXRalpha by Gal4 transactivation assay relative to GW-3965; summary of the method: as §4
# [11] = tested on: Hepatocyte; assay: Induction on FAS gene expression in human primary hepatocytes at 1 uM; assay type: functional, cell-based
# Summary of the method: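 Primary human hepatocytes treated with 1 µM compound; FAS mRNA measured by TaqMan-based qRT-PCR.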
EC50 [1] [nM],Efficacy [2] [%],EC50 [3] [nM],Efficacy [4] [%],Efficacy [7] [%],Efficacy [8] [%],Efficacy [9] [%],Activity [4] [%],Efficacy [10] [%],Compound,Activity [5] [%],Activity [6] [%],Activity [11]
2400,46,140,90,,,,,,COc1cccc(C2SC(c3ccc(F)cc3)=NN2C(=O)c2cc(F)ccc2C)c1OC (centres undefined),21,32,
70,92,6,100,,,,,,COc1cc(F)ccc1C1SC(c2ccc(F)cc2)=NN1C(=O)c1c(F)cc(F)cc1F (centres undefined),99,59,
,< 15,970,74,,,,,,COc1cccc(C2SC(c3ccc(F)cc3)=NN2C(=O)c2c(F)ccc(F)c2F)c1OC (centres undefined),35,42,
,< 15,3700,60,,,,,,COc1cccc(C2SC(c3ccc(Cl)cc3)=NN2C(=O)c2c(F)cc(F)cc2F)c1 (centres undefined),,,
,< 15,,,< 15,< 15,< 15,< 15,< 15,COc1cccc([C@@H]2SC(c3ccc(Cl)cc3)=NN2C(=O)c2c(F)cc(F)cc2F)c1OC,0,0,
,< 15,250,82,,,,,,COc1cccc(C2SC(c3ccc(F)cc3)=NN2C(=O)c2cccc(Cl)c2)c1OC (centres undefined),13,36,
,< 15,600,40,,,,,,COc1cccc(C2SC(c3ccc(F)cc3)=NN2C(=O)c2cc(F)c(F)cc2F)c1OC (centres undefined),30,48,
,< 15,3400,31,,,,,,O=C(c1c(F)cc(F)cc1F)N1N=C(c2ccc(Cl)cc2)SC1c1ccccc1OC(F)(F)F (centres undefined),,23,
900,43,160,92,,,,,,COc1cccc(C2SC(c3ccc(F)cc3)=NN2C(=O)c2c(F)cc(Br)cc2F)c1OC (centres undefined),,42,

# Continued, molecule first:
Compound,EC50 [1] [nM],Efficacy [2] [%],EC50 [3] [nM],Efficacy [4] [%],Efficacy [7] [%],Efficacy [8] [%],Efficacy [9] [%],Activity [4] [%],Efficacy [10] [%],Activity [5] [%],Activity [6] [%],Activity [11]
COc1ccccc1C1(C)SC(c2ccc(F)cc2)=NN1C(=O)c1c(F)cc(F)cc1F (centres undefined),,< 15,4000,50,,,,,,,,
COc1cc(F)c(C(=O)N2N=C(c3ccc(F)cc3)SC2c2cccc(OC)c2OC)c(F)c1 (centres undefined),900,47,170,100,,,,,,81,42,
O=C(c1c(F)cc(F)cc1F)N1N=C(c2ccc(F)cc2)SC1c1ccccc1OC(F)F (centres undefined),1900,76,150,90,,,,,,26,,
COc1cccc(C2SC(c3ccc(F)cc3)=NN2C(=O)c2cc(F)cc(F)c2)c1OC (centres undefined),2100,40,470,95,,,,,,21,37,
COc1cccc(C2SC(c3ccc(C)cc3)=NN2C(=O)c2c(F)cc(F)cc2F)c1OC (centres undefined),1400,52,200,98,,,,,,24,34,
COc1cccc(C2SC(c3ccc(Cl)cc3)=NN2C(=O)c2ccccc2F)c1OC (centres undefined),,< 15,7700,48,,,,,,,,
O=C(c1c(F)cc(F)cc1F)N1N=C(c2ccc(Cl)cc2)SC1c1cccc2c1OC(F)(F)O2 (centres undefined),3900,71,800,74,,,,,,35,61,
COc1cccc(C2SC(c3ccc(Cl)cc3)=NN2C(=O)c2ccc(F)cc2F)c1OC (centres undefined),6700,50,980,80,,,,,,23,40,
COc1cccc(C2SC(c3ccc(Cl)cc3)=NN2C(=O)c2ccccc2)c1OC (centres undefined),,< 15,,,,,,< 15,,,,
COc1cccc(C2SC(c3ccc(Cl)c(Cl)c3)=NN2C(=O)c2c(F)cc(F)cc2F)c1OC (centres undefined),,< 15,> 10000,51,,,,,,18,46,
O=S(=O)(c1ccccc1)N(CC(F)(F)F)c1ccc(C(O)(C(F)(F)F)C(F)(F)F)cc1,,,,,,,,,,,,Active
COc1cccc(C2SC(c3ccc(F)cc3)=NN2C(=O)c2cc(F)c(F)c(OC)c2F)c1OC (centres undefined),700,64,81,100,,,,,,30,59,
COc1ccccc1C1SC(c2ccc(Cl)cc2)=NN1C(=O)c1c(F)cc(F)cc1F (centres undefined),180,80,35,110,,,,,,57,54,
COc1cccc(C2SC(c3ccc(F)c(F)c3)=NN2C(=O)c2cccc(F)c2)c1OC (centres undefined),1500,30,560,83,,,,,,27,47,
